Measured values as given in article PMC5987874 (The Journal of General Physiology, 2018).
Changes are numbered by the printed parent chain.

Assays:
Test in all cases: Whole-cell voltage clamp, Zn^2+ modulation of GAQ gating
Format in all cases: cell-based
human Hv1 E119H-H193A = target: T1, human Hv1 E119H-H193A (Homo sapiens, UniProt Q96D96, E119H/H193A)
T1 sequence (Q96D96 1-273 E119H/H193A): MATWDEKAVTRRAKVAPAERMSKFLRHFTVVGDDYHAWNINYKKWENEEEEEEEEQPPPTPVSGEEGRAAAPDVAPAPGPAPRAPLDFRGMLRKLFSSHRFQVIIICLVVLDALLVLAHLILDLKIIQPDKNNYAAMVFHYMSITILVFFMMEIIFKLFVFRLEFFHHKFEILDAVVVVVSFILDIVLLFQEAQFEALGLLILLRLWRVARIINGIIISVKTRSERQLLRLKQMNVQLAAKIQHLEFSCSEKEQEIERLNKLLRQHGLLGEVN
Procedure, shortened: (§1)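 Whole-cell patch clamp at ~21°C. Pipette and bath (mM): ~80 TMA-MeSO3, 100 Bis-Tris, 8 HCl, pH 6.5, 310–320 mOsm. ZnCl2 was diluted into bath solution and applied by gravity superfusion, at least 2 min per change. Test step voltage was set per construct from its V0.5. G_STEP = end-of-step current/(V−V_REV). Effect = 1 − G_Zn/G_control, fitted to the Hill equation. IC50 and nH are means ± SEM from separate cells. ΔpIC50 was tested by unpaired t test, P<0.05.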

human Hv1 D130H-H193A = target: T2, human Hv1 D130H-H193A (Homo sapiens, UniProt Q96D96, D130H/H193A)
T2 sequence (Q96D96 1-273 D130H/H193A): T1 sequence (Q96D96 1-273 E119H/H193A) with H119E, D130H
Procedure, shortened: as §1

[1] = target: T3, human Hv1 H140A-D185H-H193A (Homo sapiens, UniProt Q96D96, D185H/H140A/H193A)
T3 sequence (Q96D96 1-273 H140A/D185H/H193A): T1 sequence (Q96D96 1-273 E119H/H193A) with H119E, H140A, D185H
Procedure, shortened: as §1

[2] = target: T4, human Hv1 E119H-H140A-D185H-H193A (Homo sapiens, UniProt Q96D96, D185H/E119H/H140A/H193A)
T4 sequence (Q96D96 1-273 E119H/H140A/D185H/H193A): T1 sequence (Q96D96 1-273 E119H/H193A) with H140A, D185H
Procedure, shortened: as §1

human Hv1 D185A-H193A = target: T5, human Hv1 D185A-H193A (Homo sapiens, UniProt Q96D96, D185A/H193A)
T5 sequence (Q96D96 1-273 D185A/H193A): T1 sequence (Q96D96 1-273 E119H/H193A) with H119E, D185A
Procedure, shortened: as §1

[3] = target: T6, human Hv1 E196H (E^4.38H) (Homo sapiens, UniProt Q96D96, E196H)
T6 sequence (Q96D96 1-273 E196H): T1 sequence (Q96D96 1-273 E119H/H193A) with H119E, A193H, E196H
Procedure, shortened: as §1

[4] = VSTEP 100 mV, calculated as log (IC50)
[5] = VSTEP 120 mV, calculated as log (IC50)

`[Cl-].[Cl-].[Zn+2]` [Zn^2+, ZnCl2] was tested, and the “Mean ΔpIC50 = (pIC50_1 - pIC50_2)” value (human Hv1 E119H-H193A; E119H-H193A vs H193A) was 1.38, the “nH, fit of the mean data to a Hill function” value (shortened to “nH, fit of the mean data”) (human Hv1 E119H-H193A; Fig. 4A) was 0.7 and the Hill value (human Hv1 E119H-H193A; VSTEP 100 mV) was 0.86. For the same compound, the pIC50 (human Hv1 E119H-H193A; [4]) was 5.45, the IC50 (human Hv1 E119H-H193A; read-out: IC50, fit of the mean data to a Hill function, Fig. 4A) was 4.2 µM and the “Mean ΔpIC50 = (pIC50_1 - pIC50_2)” value (human Hv1 D130H-H193A; D130H-H193A vs D130H) was −0.16. For the same compound, the “Mean ΔpIC50 = (pIC50_1 - pIC50_2)” value (human Hv1 D130H-H193A; D130H-H193A vs H193A) was 1.44, the “nH, fit of the mean data” value (human Hv1 D130H-H193A; Fig. 4C) was 0.6 and the Hill value (human Hv1 D130H-H193A; VSTEP 120 mV) was 0.91. The pIC50 (human Hv1 D130H-H193A; [5]) was 5.51, the IC50 (human Hv1 D130H-H193A; read-out: IC50, fit of the mean data to a Hill function, Fig. 4C) was 5.6 µM and the “Mean ΔpIC50 = (pIC50_1 - pIC50_2)” value ([1]; H140A-D185H-H193A vs H140A-H193A) was 0.38. For the same compound, the Hill value ([1]; VSTEP 100 mV) was 1.05, the pIC50 [1, 4] was −3.15 and the “Mean ΔpIC50 = (pIC50_1 - pIC50_2)” value ([2]; E119H-H140A-D185H-H193A vs E119H-H140A-H193A) was −0.25. For the same compound, the “Mean ΔpIC50 = (pIC50_1 - pIC50_2)” value ([2]; E119H-H140A-D185H-H193A vs H140A-D185H-H193A) was 1.75, the Hill value ([2]; VSTEP 120 mV) was 0.72 and the pIC50 [2, 5] was −4.90. For the same compound, the “nH, fit of the mean data” value (human Hv1 D185A-H193A; Fig. 4D) was 0.7, the Hill value (human Hv1 D185A-H193A; VSTEP 140 mV) was 0.62 and the pIC50 (human Hv1 D185A-H193A; VSTEP 140 mV, calculated as log (IC50)) was −3.88. The IC50 (human Hv1 D185A-H193A; read-out: IC50, fit of the mean data to a Hill function, Fig. 4D) was 99.2 µM, the “Mean ΔpIC50 = (pIC50_1 - pIC50_2)” value ([3]; E196H vs WT) was −0.43 and the Hill value ([3]; VSTEP 100 mV) was 0.63. For the same compound, the pIC50 [3, 4] was −4.63.
